# Measurements as given in publication PMC3823501 (Cancer research, 2013).
# Where two headings read alike, the source gives them in different places.
# Columns and labels:
# [1] = test system: KB cells; assay: Real-time cell proliferation; assay type: cell-based, human; conditions: 20 µM COH29, 20 µM Gem or 1 mM HU
# Procedure, shortened: (§1)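 Cell proliferation was followed by real-time electronic cell sensing (RT-CES, W200 16X) with 2,500 cells seeded per well. From 24 h after seeding, the cell index was recorded every half hour for 120 hours. Quadruplicate samples were used, and traces show the mean of 4 replicates.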
# [2] = test system: KB-HURs cells; assay: 72 h viability assay, HU-resistant KB clone; assay type: cell-based, human
# Procedure, shortened: (§2)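 72 h MTS viability test (CellTiter 96 AQueous) on 10 replicate wells per condition, following the kit instructions. IC50 is the concentration that lowers viability to 50% of the DMSO control. KB cells were grown in RPMI 1640 with 10% FBS and 1% penicillin-streptomycin at 37°C in humidified 5% CO2. KB-HURs and KB-Gem are KB-derived resistant clones.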
# [3] = test system: KB cells; assay: 72 h MTS viability assay, KB cells; assay type: cell-based, human
# Procedure, shortened: as §2
# [4] = patients; cited from earlier work
# [5] = test system: KB-HURs cells; conditions: cited from earlier work
# [6] = test system: KB-Gem cells; assay: 72 h viability assay, gemcitabine-resistant KB clone; assay type: cell-based; conditions: Homo sapiens, read-out: IC50, toxicity assay
# Procedure, shortened: as §2
# [7] = Tolerability in mice; assay type: in vivo; conditions: up to a daily dose of 500 mg/kg
# [8] = test system: TOV-112D tumor xenograft; assay: TOV-112D tumor xenograft in mice; assay type: in vivo, mouse; conditions: 200, 300, or 400 mg/kg/day oral, 7 days
# Procedure, shortened: (§3)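 Female NSG (NOD/SCID/IL2Rgamma null) mice, 8–10 weeks old, received 5×10^6 MOLT-4 or TOV-112D cells subcutaneously in the right flank. Tumour volume was taken as 0.5×l×w2. Once tumours reached about 70 mm3, test compound in 30% solutol was given daily by gavage on a one- or two-dose schedule. Mice were sacrificed on day 28 after implantation; 4 animals/group, mean ± SD.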
# [9] = test system: NHDF cells; assay: 72 h viability assay, normal dermal fibroblasts; assay type: cell-based; conditions: Homo sapiens, read-out: IC50, viability
# [10] = target: T1, RRM1-RRM2 interaction (Homo sapiens, UniProt P31350); assay type: binding
# T1 sequence (P31350 1-389): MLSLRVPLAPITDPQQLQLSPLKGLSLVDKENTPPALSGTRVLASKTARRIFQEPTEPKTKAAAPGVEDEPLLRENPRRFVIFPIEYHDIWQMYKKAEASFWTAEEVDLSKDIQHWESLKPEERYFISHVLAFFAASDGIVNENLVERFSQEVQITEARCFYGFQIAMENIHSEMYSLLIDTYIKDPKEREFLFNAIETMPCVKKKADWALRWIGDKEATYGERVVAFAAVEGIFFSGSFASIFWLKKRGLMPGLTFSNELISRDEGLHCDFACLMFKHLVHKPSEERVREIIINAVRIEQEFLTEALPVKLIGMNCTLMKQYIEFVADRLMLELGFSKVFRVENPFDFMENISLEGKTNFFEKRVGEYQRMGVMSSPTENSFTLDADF
# Procedure, shortened: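 Surface plasmon resonance on a Biacore […] with hRRM2 immobilised on a CM4 chip. hRRM1 (0–1 µM) binding was first confirmed and a KD derived. A fixed 0.5 µM hRRM1 was then co-injected with test compound at 0–50 µM, and sensorgrams were read.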
# [11] = test system: MOLT-4 tumor xenograft; assay: MOLT-4 tumor xenograft in mice; assay type: in vivo, mouse; conditions: twice-daily oral dosing 50 mg/kg and 100 mg/kg, Day 12
# Procedure, shortened: as §3
# [12] = Pharmacokinetics in mice, HPLC-MS/MS of plasma; assay type: in vivo, mouse
# Procedure, shortened: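 Mice received 800 mg/kg test compound orally or intravenously. Plasma levels were measured by HPLC-tandem mass spectrometry (Agilent 1100 capillary LC with triple-quadrupole MS). Oral bioavailability was derived by comparison with the intravenous route.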
# [13] = test system: KBHURs cells; assay: Real-time cell proliferation; assay type: cell-based, human; conditions: COH29 2–250 µM
# Procedure, shortened: as §1
# [14] = test system: dNTP pools in MOLT-4 cells; assay: dNTP pools in MOLT-4 cells; assay type: cell-based, human; conditions: 10 µM, by 24 h
# Procedure, shortened: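 MOLT-4 cells were exposed to 10 µM test compound or left untreated (control). dATP, dCTP and dGTP levels were measured after 4, 8 and 24 h.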
# [15] = target: T2, recombinant hRRM2/hRRM1 (Homo sapiens, UniProt P31350); assay: [3H] CDP reduction assay, recombinant hRRM2/hRRM1; assay type: biochemical
# T2 sequence (P31350 1-389): T1 sequence (P31350 1-389)
# [16] = target: T3, endogenously expressed RNR in KB cells (Homo sapiens, UniProt P31350); assay: RNR activity in cell lysates of KB cells; assay type: cell-based; conditions: 24 h incubation, 10 µM
# T3 sequence (P31350 1-389): T1 sequence (P31350 1-389)
# [17] = test system: hRRM2 protein level in TOV-112D cells; assay: Western blot of hRRM2 protein level, TOV-112D cells; assay type: cell-based, human; conditions: 20 µM
# Procedure, shortened: (§4)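 KB and TOV-112D cells were treated with 20 µM test compound for a series of times. Lysates were western blotted for hRRM2, with β-actin as loading control.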
# [18] = target: T4, immobilized full-length hRRM2 (Homo sapiens, UniProt P31350); assay: Surface plasmon resonance, immobilized full-length hRRM2; assay type: binding; conditions: 0.0 – 50.0 µM compound
# T4 sequence (P31350 1-389): T1 sequence (P31350 1-389)
# Procedure, shortened: (§5)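 Surface plasmon resonance on a Biacore […], with full-length or C-terminally truncated hRRM2 immobilised on CM4 sensor chips. Test compound was injected at 0.0–50.0 µM and binding was read from sensorgrams.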
# [19] = test system: KB cells; assay: Cell cycle and apoptosis by flow cytometry, KB cells; assay type: cell-based, human
# Procedure, shortened: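 After 48 h of treatment, KB cells were analysed on a FACScalibur flow cytometer. Propidium iodide staining gave cell-cycle distribution and Annexin V signal gave apoptosis.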
# [20] = test system: hRRM2 protein level in KB cells; assay: Western blot of hRRM2 protein level, KB cells; assay type: cell-based, human; conditions: 20 µM
# Procedure, shortened: as §4
# [21] = test system: dNTP pools in MOLT-4 tumor xenografts; assay: Intratumoral dNTP pools of MOLT-4 tumor xenografts; assay type: in vivo, mouse; conditions: MOLT-4 xenografts, treated vs. control
# [22] = target: T5, C-terminal truncated hRRM2 (Homo sapiens, UniProt P31350); assay: Surface plasmon resonance, C-terminal truncated hRRM2; assay type: binding; conditions: 0.0 – 50.0 µM compound
# T5 sequence (P31350 1-348 limits assumed): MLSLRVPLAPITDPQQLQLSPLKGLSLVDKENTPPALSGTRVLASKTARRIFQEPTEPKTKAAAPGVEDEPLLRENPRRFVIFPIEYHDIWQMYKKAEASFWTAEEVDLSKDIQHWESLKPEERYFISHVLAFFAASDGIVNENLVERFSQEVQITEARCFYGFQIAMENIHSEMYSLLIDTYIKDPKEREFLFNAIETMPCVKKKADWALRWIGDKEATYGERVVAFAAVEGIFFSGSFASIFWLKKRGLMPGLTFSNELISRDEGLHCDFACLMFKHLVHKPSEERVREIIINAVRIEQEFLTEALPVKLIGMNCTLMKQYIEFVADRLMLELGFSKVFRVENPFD
# Procedure, shortened: as §5
# [23] = test system: KB-Gem cells; assay: Real-time cell proliferation; assay type: cell-based, human; conditions: COH29 2–250 µM
# [24] = test system: NCI broad panel of 60 human cancer cell lines; assay: NCI 60 human cancer cell line panel, MTT cytotoxicity; assay type: cell-based; conditions: 10 µM
# [25] = target: T6, RNR in MOLT-4 tumor xenografts (Homo sapiens, UniProt P31350); assay: RNR activity in extracts of MOLT-4 tumor xenografts; assay type: in vivo, mouse; conditions: mice treated for 12 days, 100 mg/kg
# T6 sequence (P31350 1-389): T1 sequence (P31350 1-389)
# Procedure, shortened: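 RNR activity was measured in extracts of subcutaneous MOLT-4 xenografts from NSG mice dosed orally for 12 days with vehicle (solutol-15) or 100 mg/kg test compound.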
# [26] = Homo sapiens, KB, read-out: IC50, cell proliferation/viability
# [27] = female, Balb/c nude, mouse, plasma, po, 800 mg/kg
smiles,measurement,setting,value
"NC(=O)NO [HU, hydroxyurea]",real-time KB cell growth after addition at 24 h,[1],cell growth continued
same,IC50,"[2]; read-out: IC50, toxicity assay, KB-HURs",320 µM
same,IC50,"[3]; read-out: IC50, cell proliferation/viability, KB cells",180 µM
"NC(=S)NN=Cc1ncccc1N [3-AP, 3-aminopyridine-2-carboxaldehyde thiosemicarbazone]",toxicities reported from the phase I trial,[4],"hypoxia, respiratory distress, and methemoglobulinemia"
same,activity in KBHURs,[5],active
"Nc1ccn([C@@H]2O[C@H](CO)[C@@H](O)C2(F)F)c(=O)n1 [Gem, gemcitabine]",IC50,[6],1000 µM
same,real-time KB cell growth after addition at 24 h,[1],cell growth continued
same,IC50,[3]; [26],9 µM
"O=C(Nc1nc(-c2ccc(O)c(O)c2)c(-c2ccccc2)s1)c1ccc(O)c(O)c1 [COH29, N-(4–(3,4-dihydroxyphenyl)-5-phenylthiazol-2-yl)-3,4-dihydroxybenzamide]","tolerability, side effects",[7],no appreciable side effects
same,IC50,[6],8 µM
same,TOV-112D tumor xenograft growth,[8],dose-dependent inhibition
same,IC50,[9],82 µM
same,effect on RRM1-RRM2 binding,"[10]; 0.5 µM RRM1, 0 – 50 µM compound",interfered with RRM1-RRM2 binding in a dose-dependent manner
same,effect on RRM1-RRM2 interaction at low dose,"[10]; 12.5 µM compound, 0.5 µM RRM1",enhanced RRM1-RRM2 interaction
same,effect on RRM1-RRM2 complex at higher dose,"[10]; > 25µM compound, 0.5 µM RRM1",disrupted the complex
same,MOLT-4 tumor xenograft growth,[11],dose-dependent inhibition
same,peak plasma concentration,"[12]; PO 800 mg/kg in 30% solutol, female Balb/c nude mice",10 µM
same,Tmax,[12]; [27],30 min
same,concentration at 24 h,[12]; [27],~200 nM
same,real-time KB cell growth after addition at 24 h,[1],essentially halted
same,real-time growth of KBHURs,[13],remained sensitive
same,"levels of dATP, dCTP and dGTP",[14],all pools were greatly decreased
same,IC50,[15],16 µM
same,decrease of endogenously expressed RNR activity,[16],approximately 50%
same,hRRM2 protein level,[17],unaffected
same,interaction with immobilized full-length hRRM2 (sensorgram),[18],dose-dependent interaction
same,apoptosis,[19],underwent apoptosis
same,cell cycle distribution,[19]; 48 h treatment,arrested at S-phase
same,hRRM2 protein level,[20],unaffected
same,IC50,"[2]; Homo sapiens, read-out: IC50, toxicity assay",8 µM
same,intratumoral dNTP pools,[21],decreased
same,binding after removal of 41 C-terminal amino acids from hRRM2,[22],greatly decreased
same,real-time growth of KB-Gem,[23],cytotoxic activity is strong and is unaffected by Gem resistance
same,cytotoxicity in NCI 60 panel,[24],Impressive inhibition of most of the cancer cell lines
same,IC50,[3]; [26],8 µM
same,RNR activity in extracts of MOLT-4 tumor xenografts,[25],dramatically lower
